Results published in ChEMBL document CHEMBL1122187, “Synthesis and antiviral activity of certain carbamoylpyrrolopyrimidine and pyrazolopyrimidine nucleosides” (1982).

Legend:
Vero [1] = assay: Percentage plaque reduction was determined against pichinde(PICH) virus in african green monkey kidney (vero,V).Toxic level(1000 ug/mL); 10-30; assay type: functional, Chlorocebus sabaeus
Procedure, shortened: (§1)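 Infected Vero 24-well monolayers: virus adsorbed 1 h at 37 °C, then overlaid with agar holding dilutions of compound and incubated again at 37 °C with CO₂. Plaques were stained with crystal violet and counted. Inhibition was scored as % plaque reduction bands (10-30%, 31-60%, 61-90%), each tied to a drug concentration range.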

Vero [2] = assay: Percentage plaque reduction was determined against venezuelan equine encephalitis (VEE) virus in african green monkey kidney (vero,V) at a conc of 25-100 ug/mL. Toxic level(1000 ug/mL); assay type: functional, Chlorocebus sabaeus
Vero [3] = assay: Percentage plaque reduction was determined against yellow fever(YF) virus in african green monkey kidney (vero,V).Toxic level(1000 ug/mL); 61-90; assay type: functional, Chlorocebus sabaeus
Vero [4] = assay: In vitro antiviral activity against vaccinia(VV) virus was determined in african green monkey kidney (vero,V) expressed as virus rating. Toxic level(1000 ug/mL); assay type: functional, Chlorocebus sabaeus
Procedure, shortened: (§2)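 Cell monolayers (18 h) infected with 320 TCID50 of virus. Compound was added within 15–30 min at half-log dilutions from 1000 to 1 μg/mL. After 72 h at 37 °C in 5% CO2, CPE was scored 0–4 by microscopy. VR = sum of (virus control − treated) scores, halved at partially toxic levels, divided by 10 × test cups per drug level.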

Vero [5] = assay: Percentage plaque reduction was determined against venezuelan equine encephalitis (VEE) virus in african green monkey kidney (vero,V) at a conc of 100-250 ug/mL. Toxic level(1000 ug/mL); assay type: functional, Chlorocebus sabaeus
Vero [6] = assay: Percentage plaque reduction was determined against rift valley fever(RVF) virus in african green monkey kidney (vero,V) at a conc of 250-500 ug/mL. Toxic level(1000 ug/mL); 10-30; assay type: functional, Chlorocebus sabaeus
Vero [7] = assay: In vitro antiviral activity against herpes simplex type 1 (HSV-1) virus was determined in african green monkey kidney (vero,V) expressed as virus rating. Toxic level(1000 ug/mL); assay type: functional, Chlorocebus sabaeus; procedure, shortened: as §2
Vero [8] = assay: In vitro antiviral activity against parainfluenza type 3(para 3) virus was determined in african green monkey kidney (vero,V) expressed as virus rating. Toxic level(1000 ug/mL); assay type: functional, Chlorocebus sabaeus; procedure, shortened: as §2
Vero [9] = assay: Percentage plaque reduction was determined against Sandfly fever (SF) virus in african green monkey kidney (vero,V) at a conc of 25-100 ug/mL. Toxic level(1000 ug/mL); 61-90; assay type: functional, Chlorocebus sabaeus
Vero [10] = assay: Percentage plaque reduction was determined against venezuelan equine encephalitis (VEE) virus in african green monkey kidney (vero,V) at a conc of 250-500 ug/mL. Toxic level(1000 ug/mL); assay type: functional, Chlorocebus sabaeus
Vero [11] = assay: Percentage plaque reduction was determined against venezuelan equine encephalitis (VEE) virus in african green monkey kidney (vero,V) at a conc of <25 ug/mL. Toxic level(1000 ug/mL); assay type: functional, Chlorocebus sabaeus
Vero [12] = assay: In vitro antiviral activity against parainfluenza type 3(para 3) virus was determined in african green monkey kidney (vero,V) expressed as virus rating. Toxic level(>1000 ug/mL); assay type: functional, Chlorocebus sabaeus; procedure, shortened: as §2
Vero [13] = assay: In vitro antiviral activity against herpes simplex type 1 (HSV-1) virus was determined in african green monkey kidney (vero,V) expressed as virus rating. Toxic level(>1000 ug/mL); assay type: functional, Chlorocebus sabaeus; procedure, shortened: as §2
Vero [14] = assay: In vitro antiviral activity against vaccinia(VV) virus was determined in african green monkey kidney (vero,V) expressed as virus rating. Toxic level(>1000 ug/mL); assay type: functional, Chlorocebus sabaeus; procedure, shortened: as §2
HEp-2 [15] = assay: In vitro antiviral activity against herpes simplex type 1 (HSV-1) virus was determined in human laryngeal epithelioma (HEp-2,H)expressed as virus rating. Toxic level(100 ug/mL); assay type: functional; procedure, shortened: as §2
HEp-2 [16] = assay: In vitro antiviral activity against vaccinia(VV) virus was determined in human laryngeal epithelioma (HEp-2,H)expressed as virus rating. Toxic level(100 ug/mL); assay type: functional; procedure, shortened: as §2
HEp-2 [17] = assay: In vitro antiviral activity against parainfluenza type 3(para 3) virus was determined in human laryngeal epithelioma (HEp-2,H)expressed as virus rating. Toxic level(100 ug/mL); assay type: functional; procedure, shortened: as §2
Vero [18] = assay: Percentage plaque reduction was determined against yellow fever (YF) virus in african green monkey kidney (vero,V).Toxic level(320 ug/mL); 10-30; assay type: functional, Chlorocebus sabaeus
Vero [19] = assay: Percentage plaque reduction was determined against Sandfly fever (SF) virus in african green monkey kidney (vero,V) at a conc of 25-100 ug/mL. Toxic level(320 ug/mL); assay type: functional, Chlorocebus sabaeus
Vero [20] = assay: Percentage plaque reduction was determined against venezuelan equine encephalitis (VEE) virus in african green monkey kidney (vero,V) at a conc of 25-100 ug/mL. Toxic level(320 ug/mL); assay type: functional, Chlorocebus sabaeus
Vero [21] = assay: Percentage plaque reduction was determined against Sandfly fever (SF) virus in african green monkey kidney (vero,V) at a conc of <25 ug/mL. Toxic level(320 ug/mL); assay type: functional, Chlorocebus sabaeus; procedure, shortened: as §1
Vero [22] = assay: Percentage plaque reduction was determined against Sandfly fever (SF) virus in african green monkey kidney (vero,V) at a conc of 250-500 ug/mL. Toxic level(320 ug/mL); assay type: functional, Chlorocebus sabaeus
Vero [23] = assay: In vitro antiviral activity against herpes simplex type 1 (HSV-1) virus was determined in african green monkey kidney (vero,V) expressed as virus rating. Toxic level(320 ug/mL); assay type: functional, Chlorocebus sabaeus; procedure, shortened: as §2
Vero [24] = assay: Percentage plaque reduction was determined against venezuelan equine encephalitis (VEE) virus in african green monkey kidney (vero,V) at a conc of 100-250 ug/mL. Toxic level(320 ug/mL); assay type: functional, Chlorocebus sabaeus
Vero [25] = assay: Percentage plaque reduction was determined against Sandfly fever (SF) virus in african green monkey kidney (vero,V) at a conc of 100-250 ug/mL. Toxic level(320 ug/mL); assay type: functional, Chlorocebus sabaeus
Vero [26] = assay: Percentage plaque reduction was determined against venezuelan equine encephalitis (VEE) virus in african green monkey kidney (vero,V) at a conc of <25 ug/mL. Toxic level(320 ug/mL); assay type: functional, Chlorocebus sabaeus
Vero [27] = assay: Percentage plaque reduction was determined against venezuelan equine encephalitis (VEE) virus in african green monkey kidney (vero,V) at a conc of 250-500 ug/mL. Toxic level(320 ug/mL); assay type: functional, Chlorocebus sabaeus
Vero [28] = assay: In vitro antiviral activity against vaccinia(VV) virus was determined in african green monkey kidney (vero,V) expressed as virus rating. Toxic level(320 ug/mL); assay type: functional, Chlorocebus sabaeus; procedure, shortened: as §2
Vero [29] = assay: Percentage plaque reduction was determined against rift valley fever(RVF) virus in african green monkey kidney (vero,V) at a conc of 250-500 ug/mL. Toxic level(320 ug/mL); 10-30; assay type: functional, Chlorocebus sabaeus
Vero [30] = assay: In vitro antiviral activity against parainfluenza type 3(para 3) virus was determined in african green monkey kidney (vero,V) expressed as virus rating. Toxic level(320 ug/mL); assay type: functional, Chlorocebus sabaeus; procedure, shortened: as §2
Vero [31] = assay: Percentage plaque reduction was determined against venezuelan equine encephalitis (VEE) virus in african green monkey kidney (vero,V) at a conc of 250-500 ug/mL. Toxic level(>1000 ug/mL); 10-30; assay type: functional, Chlorocebus sabaeus
Vero [32] = assay: Percentage plaque reduction was determined against yellow fever(YF) virus in african green monkey kidney (vero,V).Toxic level(>1000 ug/mL); 61-90; assay type: functional, Chlorocebus sabaeus
HEp-2 [33] = assay: In vitro antiviral activity against vaccinia(VV) virus was determined in human laryngeal epithelioma (HEp-2,H)expressed as virus rating. Toxic level(>1000 ug/mL); assay type: functional; procedure, shortened: as §2
Vero [34] = assay: Percentage plaque reduction was determined against pichinde(PICH) virus in african green monkey kidney (vero,V). Toxic level(>1000 ug/mL); 61-90; assay type: functional, Chlorocebus sabaeus; procedure, shortened: as §1
Vero [35] = assay: Percentage plaque reduction was determined against rift valley fever(RVF) virus in african green monkey kidney (vero,V) at a conc of 100-250 ug/mL. Toxic level(>1000 ug/mL); 31-60; assay type: functional, Chlorocebus sabaeus
HEp-2 [36] = assay: In vitro antiviral activity against herpes simplex type 1 (HSV-1) virus was determined in human laryngeal epithelioma (HEp-2,H)expressed as virus rating. Toxic level(>1000 ug/mL); assay type: functional; procedure, shortened: as §2
Vero [37] = assay: Percentage plaque reduction was determined against Sandfly fever (SF) virus in african green monkey kidney (vero,V) at a conc of 25-100 ug/mL. Toxic level(>1000 ug/mL); 61-90; assay type: functional, Chlorocebus sabaeus
HEp-2 [38] = assay: In vitro antiviral activity against parainfluenza type 3 (para 3) type 1 (HSV-1) virus was determined in human laryngeal epithelioma (HEp-2,H)expressed as virus rating. Toxic level(>1000 ug/mL); assay type: functional; procedure, shortened: as §2
Vero [39] = assay: In vitro antiviral activity against vaccinia(VV) virus was determined in african green monkey kidney (vero,V) expressed as virus rating.; assay type: functional, Chlorocebus sabaeus; procedure, shortened: as §2
Vero [40] = assay: In vitro antiviral activity against parainfluenza type 3(para 3) virus was determined in african green monkey kidney (vero,V) expressed as virus rating.; assay type: functional, Chlorocebus sabaeus; procedure, shortened: as §2
HEp-2 [41] = assay: In vitro antiviral activity against vaccinia(VV) virus was determined in human laryngeal epithelioma (HEp-2,H)expressed as virus rating. Toxic level (320 ug/mL); assay type: functional; procedure, shortened: as §2
HEp-2 [42] = assay: In vitro antiviral activity against parainfluenza type-3 (para 3) virus was determined in human laryngeal epithelioma (HEp-2,H)expressed as virus rating. Toxic level(320 ug/mL); assay type: functional; procedure, shortened: as §2
HEp-2 [43] = assay: In vitro antiviral activity against herpes simplex type 1 (HSV-1) virus was determined in human laryngeal epithelioma (HEp-2,H)expressed as virus rating. Toxic level(320 ug/mL); assay type: functional; procedure, shortened: as §2

## OC[C@H]1O[C@@H](C2=NNC3C(=S)N=CN=C23)[C@H](O)[C@@H]1O (stereo partly drawn)
Vero [1]
  Plaque reduction: 10%
Vero [2]
  Plaque reduction: 0%
Vero [3]
  Plaque reduction: 61%
Vero [4]
  Virus rating: 1
Vero [5]
  Plaque reduction: 0%
Vero [6]
  Plaque reduction: 10%
Vero [7]
  Virus rating: 0
Vero [8]
  Virus rating: 1.1
Vero [9]
  Plaque reduction: 61%
Vero [10]
  Plaque reduction: 0%
Vero [11]
  Plaque reduction: 0%

## OC[C@H]1O[C@@H](n2ccc3c(S)ncnc32)[C@H](O)[C@@H]1O
Vero [12]
  Virus rating: 1.1
Vero [13]
  Virus rating: 0.2
Vero [14]
  Virus rating: 0.5

## NC(=O)c1ncnc2c1ccn2C1O[C@H](CO)[C@@H](O)[C@H]1O (stereo partly drawn)
HEp-2 [15]
  Virus rating: 0
HEp-2 [16]
  Virus rating: 1.2
Vero [4]
  Virus rating: 1.3
HEp-2 [17]
  Virus rating: 0.2
Vero [7]
  Virus rating: 0.4
Vero [8]
  Virus rating: 0.4

## CSc1ncnc2c1cnn2[C@@H]1O[C@H](COC(C)=O)[C@@H](OC(C)=O)[C@H]1OC(C)=O
Vero [18]
  Plaque reduction: 10%
Vero [19]
  Plaque reduction: 0%
Vero [20]
  Plaque reduction: 0%
Vero [21]
  Plaque reduction: 0%
Vero [22]
  Plaque reduction: 0%
Vero [23]
  Virus rating: 0
Vero [24]
  Plaque reduction: 0%
Vero [25]
  Plaque reduction: 0%
Vero [26]
  Plaque reduction: 0%
Vero [27]
  Plaque reduction: 0%
Vero [28]
  Virus rating: 0.5
Vero [29]
  Plaque reduction: 10%
Vero [30]
  Virus rating: 0

## OC[C@H]1OC(n2ncc3c(S)ncnc32)[C@H](O)[C@@H]1O (stereo partly drawn)
Vero [12]
  Virus rating: 0.7
Vero [13]
  Virus rating: 0
Vero [14]
  Virus rating: 0.9

## OC[C@H]1O[C@@H](c2n[nH]c3c(Cl)ncnc23)[C@H](O)[C@@H]1O
Vero [23]
  Virus rating: 0
Vero [28]
  Virus rating: 1
Vero [30]
  Virus rating: 1.3

## NC(=O)c1ncn([C@@H]2O[C@H](CO)[C@@H](O)[C@H]2O)n1 [RIBAVIRIN]
Vero [12]
  Virus rating: 1.3
Vero [31]
  Plaque reduction: 10%
Vero [32]
  Plaque reduction: 61%
Vero [13]
  Virus rating: 0.6
HEp-2 [33]
  Virus rating: 1.7
Vero [34]
  Plaque reduction: 61%
Vero [35]
  Plaque reduction: 31%
HEp-2 [36]
  Virus rating: 1.2
Vero [37]
  Plaque reduction: 61%
HEp-2 [38]
  Virus rating: 1.7
Vero [14]
  Virus rating: 1.2

## CSc1ncnc2c1cnn2C1O[C@H](CO)[C@@H](O)[C@H]1O (stereo partly drawn)
Vero [39]
  Virus rating: 0.2
Vero [40]
  Virus rating: 1
Vero [13]
  Virus rating: 0.2

## OC[C@H]1O[C@@H](n2cnc3c(Cl)ncnc32)[C@H](O)[C@@H]1O
Vero [4]
  Virus rating: 1.8
Vero [7]
  Virus rating: 0.4
Vero [8]
  Virus rating: 0.4

## NC(=O)c1ncnc2c1ncn2C1O[C@H](CO)[C@@H](O)[C@H]1O (stereo partly drawn)
Vero [12]
  Virus rating: 0
HEp-2 [41]
  Virus rating: 1.1
Vero [13]
  Virus rating: 0.6
HEp-2 [42]
  Virus rating: 1.4
HEp-2 [43]
  Virus rating: 0.6
Vero [14]
  Virus rating: 1.5

## CSc1ncnc2c1ncn2[C@@H]1O[C@H](CO)[C@@H](O)[C@H]1O
Vero [23]
  Virus rating: 1.7
Vero [28]
  Virus rating: 2
Vero [30]
  Virus rating: 2.2

## OC[C@H]1O[C@@H](n2cnc3c(S)ncnc32)[C@H](O)[C@@H]1O [THIOINOSINE]
Vero [4]
  Virus rating: 1.1
Vero [7]
  Virus rating: 0.8
Vero [8]
  Virus rating: 1.2
